Assay results: ChEMBL document CHEMBL4689842, “EUbOPEN Chemogenomics Library wave 1” (2021)

System: HEK-293T
Experiment: Multiplex assay against HEK293T;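 as to Population Tubulin-Different-Phenotype (%): share of the cells with healthy nuclei that show this phenotype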
Format: toxicity, cell-based
Conditions: human
How it was run: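 Phenotypes for tubulin, mitochondrial mass and membrane permeability are expressed as per cents of healthy-nucleus cells. Cells were stained live at seeding with Hoechst33342, BioTracker Green Microtubule Cytoskeleton Dye, MitoTracker Red and Annexin V Alexa Fluor 680, then imaged after compound addition on a CQ1 microscope at 37°C and 5% CO2. Machine-learning gating in CellPathfinder separated Hoechst high-intensity objects from normal cells, divided normal cells by nuclear state (healthy, pyknosed, fragmented) and divided pyknosed cells into mitotic or apoptotic.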

[1] = 12 h, 1 µM, compound concentration 1 uM, replicate 1
[2] = 12 h, 1 µM, compound concentration 1 uM, replicate 2
[3] = 12 h, 10 µM, compound concentration 10 uM, replicate 1
[4] = 12 h, 10 µM, compound concentration 10 uM, replicate 2
[5] = 24 h, 1 µM, compound concentration 1 uM, replicate 1
[6] = 24 h, 1 µM, compound concentration 1 uM, replicate 2
[7] = 24 h, 10 µM, compound concentration 10 uM, replicate 1
[8] = 24 h, 10 µM, compound concentration 10 uM, replicate 2

Structure (SMILES): CN(C)C/C=C/C(=O)Nc1cc2c(Nc3ccc(F)c(Cl)c3)ncnc2cc1O[C@H]1CCOC1.O=C(O)/C=C\C(=O)O.O=C(O)/C=C\C(=O)O [AFATINIB DIMALEATE]
- Population Apoptotic (%) [1]: 26%
- Population Fragmented Nuclei (%) [1]: 23%
- Population Healthy Nuclei (%) [1]: 54%
- Population Hoechst High Intensity Objects (%) [1]: 15%
- Population Membrane Permeable-Phenotype (%) [1]: 5%
- Population Mitochondria Different-Phenotype (%) [1]: 4%
- Population Mitotic Cells (%) [1]: 73%
- Population Normal (%) [1]: 84%
- Population Pyknosed Nuclei (%) [1]: 22%
- Population Tubulin-Different-Phenotype (%) [1]: 5%
- Total Cell Count [1]: 581
- Population Apoptotic (%) [2]: 16%
- Population Fragmented Nuclei (%) [2]: 6%
- Population Healthy Nuclei (%) [2]: 87%
- Population Hoechst High Intensity Objects (%) [2]: 3%
- Population Membrane Permeable-Phenotype (%) [2]: 4%
- Population Mitochondria Different-Phenotype (%) [2]: 13%
- Population Mitotic Cells (%) [2]: 83%
- Population Normal (%) [2]: 96%
- Population Pyknosed Nuclei (%) [2]: 5%
- Population Tubulin-Different-Phenotype (%) [2]: 10%
- Total Cell Count [2]: 1304
- Population Apoptotic (%) [3]: 23%
- Population Fragmented Nuclei (%) [3]: 17%
- Population Healthy Nuclei (%) [3]: 32%
- Population Hoechst High Intensity Objects (%) [3]: 18%
- Population Membrane Permeable-Phenotype (%) [3]: 17%
- Population Mitochondria Different-Phenotype (%) [3]: 35%
- Population Mitotic Cells (%) [3]: 76%
- Population Normal (%) [3]: 81%
- Population Pyknosed Nuclei (%) [3]: 50%
- Population Tubulin-Different-Phenotype (%) [3]: 82%
- Total Cell Count [3]: 647
- Population Apoptotic (%) [4]: 17%
- Population Fragmented Nuclei (%) [4]: 3%
- Population Healthy Nuclei (%) [4]: 53%
- Population Hoechst High Intensity Objects (%) [4]: 4%
- Population Membrane Permeable-Phenotype (%) [4]: 9%
- Population Mitochondria Different-Phenotype (%) [4]: 64%
- Population Mitotic Cells (%) [4]: 82%
- Population Normal (%) [4]: 96%
- Population Pyknosed Nuclei (%) [4]: 42%
- Population Tubulin-Different-Phenotype (%) [4]: 97%
- Total Cell Count [4]: 999
- Population Apoptotic (%) [5]: 25%
- Population Fragmented Nuclei (%) [5]: 17%
- Population Healthy Nuclei (%) [5]: 71%
- Population Hoechst High Intensity Objects (%) [5]: 10%
- Population Membrane Permeable-Phenotype (%) [5]: 6%
- Population Mitochondria Different-Phenotype (%) [5]: 3%
- Population Mitotic Cells (%) [5]: 74%
- Population Normal (%) [5]: 89%
- Population Pyknosed Nuclei (%) [5]: 11%
- Population Tubulin-Different-Phenotype (%) [5]: 7%
- Total Cell Count [5]: 598
- Population Apoptotic (%) [6]: 12%
- Population Fragmented Nuclei (%) [6]: 20%
- Population Healthy Nuclei (%) [6]: 76%
- Population Hoechst High Intensity Objects (%) [6]: 3%
- Population Membrane Permeable-Phenotype (%) [6]: 4%
- Population Mitotic Cells (%) [6]: 87%
- Population Normal (%) [6]: 96%
- Population Pyknosed Nuclei (%) [6]: 3%
- Population Tubulin-Different-Phenotype (%) [6]: 9%
- Total Cell Count [6]: 2098
- Population Apoptotic (%) [7]: 39%
- Population Fragmented Nuclei (%) [7]: 23%
- Population Healthy Nuclei (%) [7]: 34%
- Population Hoechst High Intensity Objects (%) [7]: 19%
- Population Membrane Permeable-Phenotype (%) [7]: 10%
- Population Mitochondria Different-Phenotype (%) [7]: 58%
- Population Mitotic Cells (%) [7]: 60%
- Population Normal (%) [7]: 80%
- Population Pyknosed Nuclei (%) [7]: 42%
- Population Tubulin-Different-Phenotype (%) [7]: 77%
- Total Cell Count [7]: 637
- Population Apoptotic (%) [8]: 25%
- Population Fragmented Nuclei (%) [8]: 12%
- Population Healthy Nuclei (%) [8]: 55%
- Population Hoechst High Intensity Objects (%) [8]: 9%
- Population Membrane Permeable-Phenotype (%) [8]: 6%
- Population Mitochondria Different-Phenotype (%) [8]: 69%
- Population Mitotic Cells (%) [8]: 74%
- Population Normal (%) [8]: 90%
- Population Pyknosed Nuclei (%) [8]: 32%
- Population Tubulin-Different-Phenotype (%) [8]: 90%
- Total Cell Count [8]: 1048

Structure (SMILES): CC(C)(C)c1cnc(CSc2cnc(NC(=O)C3CCNCC3)s2)o1 [BMS-387032]
- Population Apoptotic (%) [1]: 25%
- Population Fragmented Nuclei (%) [1]: 21%
- Population Healthy Nuclei (%) [1]: 51%
- Population Hoechst High Intensity Objects (%) [1]: 19%
- Population Membrane Permeable-Phenotype (%) [1]: 3%
- Population Mitochondria Different-Phenotype (%) [1]: 8%
- Population Mitotic Cells (%) [1]: 74%
- Population Normal (%) [1]: 80%
- Population Pyknosed Nuclei (%) [1]: 27%
- Population Tubulin-Different-Phenotype (%) [1]: 4%
- Total Cell Count [1]: 507
- Population Apoptotic (%) [2]: 21%
- Population Fragmented Nuclei (%) [2]: 4%
- Population Healthy Nuclei (%) [2]: 85%
- Population Hoechst High Intensity Objects (%) [2]: 4%
- Population Membrane Permeable-Phenotype (%) [2]: 1%
- Population Mitochondria Different-Phenotype (%) [2]: 25%
- Population Mitotic Cells (%) [2]: 78%
- Population Normal (%) [2]: 95%
- Population Pyknosed Nuclei (%) [2]: 10%
- Population Tubulin-Different-Phenotype (%) [2]: 13%
- Total Cell Count [2]: 981
- Population Apoptotic (%) [3]: 23%
- Population Fragmented Nuclei (%) [3]: 15%
- Population Healthy Nuclei (%) [3]: 51%
- Population Hoechst High Intensity Objects (%) [3]: 21%
- Population Membrane Permeable-Phenotype (%) [3]: 4%
- Population Mitochondria Different-Phenotype (%) [3]: 17%
- Population Mitotic Cells (%) [3]: 76%
- Population Normal (%) [3]: 78%
- Population Pyknosed Nuclei (%) [3]: 33%
- Population Tubulin-Different-Phenotype (%) [3]: 27%
- Total Cell Count [3]: 549
- Population Apoptotic (%) [4]: 24%
- Population Fragmented Nuclei (%) [4]: 2%
- Population Healthy Nuclei (%) [4]: 86%
- Population Hoechst High Intensity Objects (%) [4]: 10%
- Population Membrane Permeable-Phenotype (%) [4]: 1%
- Population Mitochondria Different-Phenotype (%) [4]: 42%
- Population Mitotic Cells (%) [4]: 75%
- Population Normal (%) [4]: 90%
- Population Pyknosed Nuclei (%) [4]: 10%
- Population Tubulin-Different-Phenotype (%) [4]: 58%
- Total Cell Count [4]: 880
- Population Apoptotic (%) [5]: 27%
- Population Fragmented Nuclei (%) [5]: 21%
- Population Healthy Nuclei (%) [5]: 53%
- Population Hoechst High Intensity Objects (%) [5]: 20%
- Population Membrane Permeable-Phenotype (%) [5]: 6%
- Population Mitochondria Different-Phenotype (%) [5]: 9%
- Population Mitotic Cells (%) [5]: 72%
- Population Normal (%) [5]: 79%
- Population Pyknosed Nuclei (%) [5]: 24%
- Population Tubulin-Different-Phenotype (%) [5]: 9%
- Total Cell Count [5]: 451
- Population Apoptotic (%) [6]: 22%
- Population Fragmented Nuclei (%) [6]: 6%
- Population Healthy Nuclei (%) [6]: 87%
- Population Hoechst High Intensity Objects (%) [6]: 8%
- Population Membrane Permeable-Phenotype (%) [6]: 1%
- Population Mitochondria Different-Phenotype (%) [6]: 22%
- Population Mitotic Cells (%) [6]: 77%
- Population Normal (%) [6]: 91%
- Population Pyknosed Nuclei (%) [6]: 5%
- Population Tubulin-Different-Phenotype (%) [6]: 17%
- Total Cell Count [6]: 934
- Population Apoptotic (%) [7]: 27%
- Population Fragmented Nuclei (%) [7]: 16%
- Population Healthy Nuclei (%) [7]: 45%
- Population Hoechst High Intensity Objects (%) [7]: 23%
- Population Membrane Permeable-Phenotype (%) [7]: 1%
- Population Mitochondria Different-Phenotype (%) [7]: 34%
- Population Mitotic Cells (%) [7]: 72%
- Population Normal (%) [7]: 76%
- Population Pyknosed Nuclei (%) [7]: 38%
- Population Tubulin-Different-Phenotype (%) [7]: 30%
- Total Cell Count [7]: 494
- Population Apoptotic (%) [8]: 31%
- Population Fragmented Nuclei (%) [8]: 3%
- Population Healthy Nuclei (%) [8]: 83%
- Population Hoechst High Intensity Objects (%) [8]: 14%
- Population Membrane Permeable-Phenotype (%) [8]: 0%
- Population Mitochondria Different-Phenotype (%) [8]: 54%
- Population Mitotic Cells (%) [8]: 68%
- Population Normal (%) [8]: 85%
- Population Pyknosed Nuclei (%) [8]: 13%
- Population Tubulin-Different-Phenotype (%) [8]: 61%
- Total Cell Count [8]: 828
